{
  "source": "ChEMBL document CHEMBL1212735",
  "about": "“Metronidazole resistance in Prevotella spp. and description of a new nim gene in Prevotella baroniae” (2010)",
  "type_in_all_cases": "functional",
  "key": {"Prevotella bivia [1]": {"test_system": "Prevotella bivia", "experiment": "Antimicrobial activity against slow growing colonies of Prevotella bivia LBP 65 deficient in nim gene assessed as inhibition of growth at 48 hrs by agar dilution method", "conditions": "LBP 65, 48 h", "method_in_brief": "(§1)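 Metronidazole MIC by agar dilution per CLSI M11-A7 on brucella agar with 5% sheep blood, hemin and vitamin K1. Plates incubated anaerobically at 35°C and read at 48 h, with a second reading after a further 72 h. B. fragilis ATCC 25285T and B. thetaiotaomicron ATCC 29741 served as controls. Done in duplicate; EUCAST breakpoints applied (S ≤4, R ≥8 μg/ml).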"}, "Prevotella bivia [2]": {"test_system": "Prevotella bivia", "experiment": "Antimicrobial activity against slow growing colonies of Prevotella bivia LBN 371 deficient in nim gene assessed as inhibition of growth at 48 hrs by agar dilution method", "conditions": "LBN 371, 48 h", "method_in_brief": "as §1"}, "Prevotella bivia [3]": {"test_system": "Prevotella bivia", "experiment": "Antimicrobial activity against Prevotella bivia LBP 52 deficient in nim gene assessed as inhibition of growth at 48 hrs by agar dilution method", "conditions": "LBP 52, 48 h", "method_in_brief": "(§2)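 Metronidazole MIC by agar dilution (CLSI M11-A7) on brucella agar with 5% sheep blood, hemin and vitamin K1. Plates were read after 48 h at 35°C under anaerobic conditions. Susceptible was MIC ≤ 4 μg/ml and resistant MIC ≥ 8 μg/ml (EUCAST). B. fragilis ATCC 25285T and B. thetaiotaomicron ATCC 29741 were run as controls. Duplicate assays.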"}, "Prevotella baroniae [4]": {"test_system": "Prevotella baroniae", "experiment": "Antimicrobial activity against Prevotella baroniae LBN 432 expressing nim gene assessed as inhibition of growth at 48 hrs by agar dilution method", "conditions": "Segatella baroniae, LBN 432, 48 h", "method_in_brief": "as §2"}, "Prevotella bivia [5]": {"test_system": "Prevotella bivia", "experiment": "Antimicrobial activity against slow growing colonies of Prevotella bivia LBP 52 deficient in nim gene assessed as inhibition of growth at 48 hrs by agar dilution method", "conditions": "LBP 52, 48 h", "method_in_brief": "as §1"}, "Prevotella bivia [6]": {"test_system": "Prevotella bivia", "experiment": "Antimicrobial activity against Prevotella bivia LBN 478 deficient in nim gene assessed as inhibition of growth at 48 hrs by agar dilution method", "conditions": "LBN 478, 48 h", "method_in_brief": "as §2"}, "Prevotella bivia [7]": {"test_system": "Prevotella bivia", "experiment": "Antimicrobial activity against slow growing colonies of Prevotella bivia LBN 331 deficient in nim gene assessed as inhibition of growth at 48 hrs by agar dilution method", "conditions": "LBN 331, 48 h", "method_in_brief": "(§3)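 Slowly growing colonies inside the Etest inhibition zone, seen after prolonged incubation (an additional 72 h after the 48 h reading), were subcultured without antibiotic. They were then retested for metronidazole MIC by agar dilution on supplemented brucella blood agar under anaerobic conditions.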"}, "Prevotella nanceiensis [8]": {"test_system": "Prevotella nanceiensis", "experiment": "Antimicrobial activity against slow growing colonies of Prevotella nanceiensis LBN 298 deficient in nim gene assessed as inhibition of growth at 48 hrs by agar dilution method", "conditions": "Hoylesella nanceiensis, LBN 298, 48 h", "method_in_brief": "as §1"}, "Prevotella nanceiensis [9]": {"test_system": "Prevotella nanceiensis", "experiment": "Antimicrobial activity against Prevotella nanceiensis LBN 410 deficient in nimI gene assessed as inhibition of growth after several passages on plates containing increasing concentration of compound by agar dilution method", "conditions": "Hoylesella nanceiensis", "method_in_brief": "(§4)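 Induction of metronidazole resistance: bacterial suspensions inoculated onto brucella blood agar (5% sheep blood, hemin, vitamin K1) containing metronidazole at increasing concentrations, grown anaerobically at 37°C. Colonies growing at the highest concentration were retested for MIC by CLSI agar dilution on the same agar. Duplicate experiments.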"}, "Prevotella bivia [10]": {"test_system": "Prevotella bivia", "experiment": "Antimicrobial activity against Prevotella bivia LBN 346 deficient in nim gene assessed as inhibition of growth at 48 hrs by agar dilution method", "conditions": "LBN 346, 48 h", "method_in_brief": "(§5)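 Agar dilution MIC on brucella agar with 5% sheep blood, hemin and vitamin K1, following CLSI M11-A7. Plates read after 48 h at 35°C under anaerobic conditions, with B. fragilis ATCC 25285T and B. thetaiotaomicron ATCC 29741 as controls. Assays in duplicate. Isolates kept at −80°C in brucella broth with 15% glycerol. Interpretation used EUCAST breakpoints (S ≤4, R ≥8 μg/ml).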"}, "Prevotella nanceiensis [11]": {"test_system": "Prevotella nanceiensis", "experiment": "Antimicrobial activity against Prevotella nanceiensis LBN 410 deficient in nimI gene assessed as inhibition of growth after three consecutive subcultures on compound free medium by agar dilution method", "conditions": "Hoylesella nanceiensis", "method_in_brief": "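Stability of induced resistance: metronidazole-selected isolates were subcultured three consecutive times on drug-free brucella blood agar (5% sheep blood, hemin, vitamin K1) under anaerobic conditions, then MIC was redetermined by CLSI agar dilution. Resistance was called stable if the MIC held within ±1 dilution. Duplicate experiments.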"}, "Prevotella baroniae [12]": {"test_system": "Prevotella baroniae", "experiment": "Antimicrobial activity against Prevotella baroniae LBN 427 expressing nim gene assessed as inhibition of growth at 48 hrs by agar dilution method", "conditions": "Segatella baroniae, LBN 427, 48 h", "method_in_brief": "as §2"}, "Prevotella buccae [13]": {"test_system": "Prevotella buccae", "experiment": "Antimicrobial activity against Prevotella buccae LBN 465 deficient in nimI gene assessed as inhibition of growth after several passages on plates containing increasing concentration of compound by agar dilution method", "conditions": "Segatella buccae", "method_in_brief": "as §4"}, "Prevotella bivia [14]": {"test_system": "Prevotella bivia", "experiment": "Antimicrobial activity against Prevotella bivia LBN 333 deficient in nim gene assessed as inhibition of growth at 48 hrs by agar dilution method", "conditions": "LBN 333, 48 h", "method_in_brief": "as §2"}, "Prevotella buccae [15]": {"test_system": "Prevotella buccae", "experiment": "Antimicrobial activity against Prevotella buccae LBN 465 deficient in nimI gene assessed as inhibition of growth at 48 hrs by agar dilution method", "conditions": "Segatella buccae, LBN 465, 48 h", "method_in_brief": "as §5"}, "Prevotella nanceiensis [16]": {"test_system": "Prevotella nanceiensis", "experiment": "Antimicrobial activity against slow growing colonies of Prevotella nanceiensis LBN 293b deficient in nim gene assessed as inhibition of growth at 48 hrs by agar dilution method", "conditions": "Hoylesella nanceiensis", "method_in_brief": "as §1"}, "Prevotella bivia [17]": {"test_system": "Prevotella bivia", "experiment": "Antimicrobial activity against Prevotella bivia LBP 65 deficient in nim gene assessed as inhibition of growth at 48 hrs by agar dilution method", "conditions": "LBP 65, 48 h", "method_in_brief": "as §2"}, "Prevotella nanceiensis [18]": {"test_system": "Prevotella nanceiensis", "experiment": "Antimicrobial activity against Prevotella nanceiensis LBN 298 deficient in nim gene assessed as inhibition of growth at 48 hrs by Etest method", "conditions": "Hoylesella nanceiensis, LBN 298, 48 h", "method_in_brief": "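Metronidazole Etest, per the manufacturer's instructions, on brucella blood agar with hemin and vitamin K1. Read after 48 h at 35°C under anaerobic conditions. Breakpoints were ≤ 4 μg/ml susceptible and ≥ 8 μg/ml resistant (EUCAST). Duplicate assays.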"}, "Prevotella bivia [19]": {"test_system": "Prevotella bivia", "experiment": "Antimicrobial activity against Prevotella bivia LBN 374 deficient in nim gene assessed as inhibition of growth at 48 hrs by agar dilution method", "conditions": "LBN 374, 48 h", "method_in_brief": "as §2"}, "Prevotella baroniae [20]": {"test_system": "Prevotella baroniae", "experiment": "Antimicrobial activity against Prevotella baroniae LBN 432 expressing nimI gene assessed as inhibition of growth after several passages on plates containing increasing concentration of compound by agar dilution method", "conditions": "Segatella baroniae", "method_in_brief": "as §4"}, "Prevotella bivia [21]": {"test_system": "Prevotella bivia", "experiment": "Antimicrobial activity against Prevotella bivia LBN 371 deficient in nim gene assessed as inhibition of growth at 48 hrs by agar dilution method", "conditions": "LBN 371, 48 h", "method_in_brief": "as §2"}, "Prevotella bivia [22]": {"test_system": "Prevotella bivia", "experiment": "Antimicrobial activity against Prevotella bivia LBN 334 deficient in nim gene assessed as inhibition of growth at 48 hrs by agar dilution method", "conditions": "LBN 334, 48 h", "method_in_brief": "as §2"}, "Prevotella bivia [23]": {"test_system": "Prevotella bivia", "experiment": "Antimicrobial activity against slow growing colonies of Prevotella bivia LBN 478 deficient in nim gene assessed as inhibition of growth at 48 hrs by agar dilution method", "conditions": "LBN 478, 48 h", "method_in_brief": "as §1"}, "Bacteroides fragilis [24]": {"test_system": "Bacteroides fragilis", "experiment": "Antimicrobial activity against Bacteroides fragilis ATCC 25285T deficient in nimI gene assessed as inhibition of growth at 48 hrs by agar dilution method", "method_in_brief": "as §2"}, "Bacteroides fragilis [25]": {"test_system": "Bacteroides fragilis", "experiment": "Antimicrobial activity against Bacteroides fragilis ATCC 25285T deficient in nimI gene assessed as inhibition of growth after several passages on plates containing increasing concentration of compound by agar dilution method", "method_in_brief": "as §4"}, "Prevotella bivia [26]": {"test_system": "Prevotella bivia", "experiment": "Antimicrobial activity against slow growing colonies of Prevotella bivia LBN 332 deficient in nim gene assessed as inhibition of growth at 48 hrs by agar dilution method", "conditions": "LBN 332, 48 h", "method_in_brief": "as §3"}},
  "data": [
    {"smiles": "Cc1ncc([N+](=O)[O-])n1CCO", "note": "[METRONIDAZOLE]", "values": [
      {"measurement": "MIC", "setting": "Prevotella bivia [1]", "value": 32, "unit": "µg/mL"},
      {"measurement": "MIC", "setting": "Prevotella bivia [2]", "value": 32, "unit": "µg/mL"},
      {"measurement": "MIC", "setting": "Prevotella bivia [3]", "value": 4, "unit": "µg/mL"},
      {"measurement": "MIC", "setting": "Prevotella baroniae [4]", "value": 2, "unit": "µg/mL"},
      {"measurement": "MIC", "setting": "Prevotella bivia [5]", "value": 16, "unit": "µg/mL"},
      {"measurement": "MIC", "setting": "Prevotella bivia [6]", "value": 4, "unit": "µg/mL"},
      {"measurement": "MIC", "setting": "Prevotella bivia [7]", "value": 16, "unit": "µg/mL"},
      {"measurement": "MIC", "setting": "Prevotella nanceiensis [8]", "value": 32, "unit": "µg/mL"},
      {"measurement": "MIC", "setting": "Prevotella nanceiensis [9]", "value": 256, "unit": "µg/mL"},
      {"measurement": "MIC", "setting": "Prevotella bivia [10]", "value": 1, "unit": "µg/mL"},
      {"measurement": "MIC", "setting": "Prevotella nanceiensis [11]", "value": 256, "unit": "µg/mL"},
      {"measurement": "MIC", "setting": "Prevotella baroniae [12]", "value": 4, "unit": "µg/mL"},
      {"measurement": "MIC", "setting": "Prevotella buccae [13]", "value": 128, "unit": "µg/mL"},
      {"measurement": "MIC", "setting": "Prevotella bivia [14]", "value": 2, "unit": "µg/mL"},
      {"measurement": "MIC", "setting": "Prevotella buccae [15]", "value": 0.5, "unit": "µg/mL"},
      {"measurement": "MIC", "setting": "Prevotella nanceiensis [16]", "value": 32, "unit": "µg/mL"},
      {"measurement": "MIC", "setting": "Prevotella bivia [17]", "value": 4, "unit": "µg/mL"},
      {"measurement": "MIC", "setting": "Prevotella nanceiensis [18]", "value": 4, "unit": "µg/mL"},
      {"measurement": "MIC", "setting": "Prevotella bivia [19]", "value": 2, "unit": "µg/mL"},
      {"measurement": "MIC", "setting": "Prevotella baroniae [20]", "value": 64, "unit": "µg/mL"},
      {"measurement": "MIC", "setting": "Prevotella bivia [21]", "value": 4, "unit": "µg/mL"},
      {"measurement": "MIC", "setting": "Prevotella bivia [22]", "value": 2, "unit": "µg/mL"},
      {"measurement": "MIC", "setting": "Prevotella bivia [23]", "value": 8, "unit": "µg/mL"},
      {"measurement": "MIC", "setting": "Bacteroides fragilis [24]", "value": 0.5, "unit": "µg/mL"},
      {"measurement": "MIC", "setting": "Bacteroides fragilis [25]", "value": 256, "unit": "µg/mL"},
      {"measurement": "MIC", "setting": "Prevotella bivia [26]", "value": 32, "unit": "µg/mL"}
    ]}
  ]
}
